The results in this text go back to PubChem BioAssay AID488885 (Broad Institute, 2010).

Test [1] is described as follows: caspase activation in Mcl1-dependent HMC1-8 cells, dose response, selectivity assay for A1 inhibitor project, cell-based, CaspaseGlo luminescence, dry powder (AID 488885). The following applies: HMC1-8 (Mcl1-dependent) caspase activation, CaspaseGlo luminescence, 4 h; at 150 µM (top of the series). In a few lines:
(§1)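 Compound dosing: pin-transferred compound; material: Low-A1 HMC 1-8 human cancer cells; timing: 4 h compound exposure at 37 °C, then 1 h CaspaseGlo; measured by: luminescence with CaspaseGlo reagent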

In test [2] the test system is HMC1-8 (Mcl1-dependent) caspase activation, CaspaseGlo luminescence, 4 h. Described as above. An outline of the steps:
as §1

Records with an inconclusive call do not appear. Calls of active or inactive are those of the source.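 Rule for the calls: active = compounds raising caspase signal whose fitted half-max concentration is within ten times the top valid dose; inconclusive = flat curve with moderate caspase rise, or unreliable fit; inactive = flat near zero, too weak, or opposite direction.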

As usually defined, the AC50 is the concentration giving half of the maximal activity seen.

Regarding `CC(=O)OC(C)(C)/C=C/C(=O)[C@](C)(O)C1[C@H](O)C[C@@]2(C)C3CC=C4C(C[C@H](O)C(=O)C4(C)C)[C@]3(C)C(=O)C[C@]12C` (stereo not given in full), the caspase activation in test [1] was 17.2% (inactive).

On to `C/C1=C/C(=O)O[C@@H]2C[C@@H](CC[C@H](C)/C=C\CC1)O[C@@](O)(C1CSC(=O)N1)C2` (stereo not given in full), for which the caspase activation in test [1] is 3.84% (inactive).

Take `COc1cc(/C=C(/C#N)c2nc3ccccc3[nH]2)ccc1OCC(=O)Nc1ccccc1C(C)C`: the caspase activation in test [1] was 13.5% (inactive).

Regarding `C=C1[C@@H](C)[C@H]2[C@H](Cc3ccccc3)NC(=O)[C@]23OC(=O)/C=C\[C@H](O)CCC[C@@H](C)C/C=C/[C@H]3[C@@H]1O`, the caspase activation in test [1] was 4.5% (inactive).

Regarding `CC(C)(C)n1nc(-c2ccc(Cl)cc2)c2c(N)ncnc21`, the concentration at half-maximal activity (AC50) in test [2] is 44.9 µM.

On to `Cn1c(=NC(=O)CCl)sc2ccccc21`, for which the caspase activation in test [1] is -4.38% (inactive).

As for `Cc1ccc(Sc2c([N+](=O)[O-])c(=O)n(C)c3ccccc23)cc1`, the caspase activation in test [1] is -9.5% (inactive).

Take `O=C(CCl)N=c1sccn1Cc1ccccc1Cl`: the caspase activation in test [1] was -18.4% (inactive).

With `C=C1[C@@H](C)[C@H]2[C@H](Cc3ccccc3)NC(=O)[C@]23[C@H](OC(C)=O)/C=C/[C@](C)(O)C(=O)[C@@H](C)C/C=C/[C@H]3[C@@H]1O`, the caspase activation in test [1] is -0.0184% (inactive).

On to `O=C(Oc1cccc(/C=N/Nc2nc(Nc3ccccc3)nc(N3CCOCC3)n2)c1)c1ccco1`, for which, in test [1], the caspase activation is 3.81% (inactive).
